The results in this text go back to ChEMBL document CHEMBL1132594, “Discovery of 6-oxo-3-(2-phenylpyrazolo[1,5-a]pyridin-3-yl)-1(6H)- pyridazinebutanoic acid (FK 838): a novel non-xanthine adenosine A1 receptor antagonist with potent diuretic activity” (J Med Chem, 1999).

As a reminder, the bioavailability is the share of a dose that reaches the circulation, judged against a reference dose that is usually intravenous. The low end stands for poor availability, the high end for good availability. The Ki is the dissociation constant of the complex between target and ligand, obtained from inhibition or displacement. Read a low Ki as higher affinity.

Converted amounts (≈) assume the structure as drawn.

Series [1] concerns Rattus norvegicus. As to the kind of experiment: Diuretic activity was measured in saline (20mL/kg, po)-loaded rat as sodium output at 10 mg/kg dose po. The format is functional, Urine. Summed up: (§1)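 Male Sprague–Dawley rats, food withheld 18 h, saline-loaded (20 mL/kg po), then given compound orally as a suspension in 0.5% methyl cellulose; vehicle-dosed controls. Urine collected over 6 h for volume (mL/kg), Na+ and K+ output (μequiv/kg). n = 3 (n = 1 for some vehicle groups); means ± SEM, significance vs vehicle at p < 0.05 / p < 0.01.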

The subject of series [2] is Rattus norvegicus. Put plainly: Diuretic activity was measured in saline (20mL/kg, po)-loaded rat as potassium output at 10 mg/kg dose po. The format is functional, organism-based. Also noted: dose 10 mg/kg. The note with it: Urine. The method in brief:
as §1

Series [3] deals with Rattus norvegicus. Put plainly: Diuretic activity was measured in saline (20mL/kg, po)-loaded rat as urine volume collected for 6 hr at 10 mg/kg dose po. The format is functional. Summed up:
as §1

The test system of series [4] is Rattus norvegicus. As to the kind of experiment: Diuretic activity was measured in saline (20mL/kg, po)-loaded rat as sodium output at 1 mg/kg dose po. Type of series: functional, Urine. The method in brief:
as §1

For series [5], the system named is Rattus norvegicus. Put plainly: Diuretic activity was measured in saline (20mL/kg, po)-loaded rat as sodium output at 3.2 mg/kg dose po. Type of series: functional, Urine. Summed up: as §1
Series [6] has as its system Rattus norvegicus. Put plainly: Diuretic activity was measured in saline (20mL/kg, po)-loaded rat as potassium output at 1 mg/kg dose po. The format is functional, organism-based. Also noted: dose 1 mg/kg. The note with it: Urine. The method in brief: as §1
Series [7] has as its system Rattus norvegicus. As to the kind of experiment: Diuretic activity was measured in saline (20mL/kg, po)-loaded rat as potassium output at 3.2 mg/kg dose po. The note with it: Urine. The format is functional, organism-based. Details: dose 3.2 mg/kg. The method in brief:
as §1

The subject of series [8] is Rattus norvegicus. Put plainly: Diuretic activity was measured in saline (20mL/kg, po)-loaded rat as urine volume collected for 6 h at 3.2 mg/kg dose po. The format is functional. The method in brief:
as §1

The test system of series [9] is Rattus norvegicus. Put plainly: Diuretic activity was measured in saline (20mL/kg, po)-loaded rat as urine volume collected for 6 hr at 1 mg/kg dose po. The format is functional. Summed up: as §1
A short description of series [10]: Oral bioavailability in rat (fasted). Type of series: ADME, organism-based. The note with it: in vivo. The method in brief: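 Fasted rats given a single oral dose of compound suspended in 0.5% methyl cellulose solution, 3.2 or 10 mg/kg depending on compound, n = 3–4 per group.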
The nature of series [11]: solubility in water (ug/mL) at 37 degree C. The format is physicochemical. The note with it: read-out: S. Summed up:
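Aqueous solubility measured in water at 37 °C; sodium salt form used for one compound.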

The target in a further series is Adenosine A2 receptor (Rattus norvegicus, UniProt P29276+P30543). As to the kind of experiment: Adenosine A2 receptor binding using [3H]CGS-21680 in rat striatal membranes. The format is cell membranes, Striatum, Membrane. Summed up:
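Radioligand displacement of [3H]CGS 21680 from rat striatal membranes. Values are means ± 95% confidence limits from at least three independent experiments.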

Series [12] deals with T1, Adenosine receptor A1 (Rattus norvegicus, UniProt P25099).
T1 sequence (P25099 whole entry): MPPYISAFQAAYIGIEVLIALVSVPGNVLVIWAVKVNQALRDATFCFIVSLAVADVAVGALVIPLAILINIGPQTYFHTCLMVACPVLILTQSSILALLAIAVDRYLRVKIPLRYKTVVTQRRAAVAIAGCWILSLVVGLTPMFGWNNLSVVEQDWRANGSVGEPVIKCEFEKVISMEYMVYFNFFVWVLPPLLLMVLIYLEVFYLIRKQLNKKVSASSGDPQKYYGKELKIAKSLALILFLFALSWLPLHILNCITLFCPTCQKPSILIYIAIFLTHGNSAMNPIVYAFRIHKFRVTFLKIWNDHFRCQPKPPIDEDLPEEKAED
As to the kind of experiment: Adenosine A1 receptor using [3H][…] in rat cortical membranes. The format is cell membranes.

The subject of series [13] is Rattus norvegicus. As to the kind of experiment: Diuretic activity was measured in saline (20mL/kg, po)-loaded rat as sodium output at 0.032 mg/kg dose po. The format is functional, Urine. The method in brief: as §1
The subject of series [14] is Rattus norvegicus. As to the kind of experiment: Diuretic activity was measured in saline (20mL/kg, po)-loaded rat as sodium output at 0.1 mg/kg dose po. Type of series: functional, Urine. Summed up:
as §1

The test system of series [15] is Rattus norvegicus. Put plainly: Diuretic activity was measured in saline (20mL/kg, po)-loaded rat as urine volume collected for 6 hr at 0.032 mg/kg dose po. The format is functional. Summed up:
as §1

Series [16] relates to Rattus norvegicus. Put plainly: Diuretic activity was measured in saline (20mL/kg, po)-loaded rat as urine volume collected for 6 hr at 0.1 mg/kg dose po. Type of series: functional. Summed up:
as §1

The target of series [17] is T2, Adenosine receptor A1 (Rattus norvegicus) (UniProt P25099).
T2 sequence (whole entry): T1 sequence (P25099 whole entry)

Series [18] deals with T3, Adenosine receptor A1 (Homo sapiens, UniProt P30542).
T3 sequence (P30542 whole entry): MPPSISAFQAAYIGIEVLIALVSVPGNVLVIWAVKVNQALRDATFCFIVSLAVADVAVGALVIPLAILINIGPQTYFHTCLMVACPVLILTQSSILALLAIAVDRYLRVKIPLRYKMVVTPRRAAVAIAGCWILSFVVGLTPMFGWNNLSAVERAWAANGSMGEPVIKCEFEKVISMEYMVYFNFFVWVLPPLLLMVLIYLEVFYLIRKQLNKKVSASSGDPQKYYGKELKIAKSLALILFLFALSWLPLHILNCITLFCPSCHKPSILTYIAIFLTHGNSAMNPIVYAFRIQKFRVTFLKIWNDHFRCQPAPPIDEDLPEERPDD
As to the kind of experiment: Adenosine A1 receptor binding using [3H]DPCPX in human cortical membranes. Type of series: cell membranes.

For series [19], the target named is T1, Adenosine receptor A1. As to the kind of experiment: Adenosine A1 receptor binding using [3H][…] in rat cortical membranes. The format is cell membranes. The method in brief:
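Displacement of [3H]DPCPX binding in rat cortical membranes. Values are means ± 95% confidence limits from at least three independent experiments.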

The test system of series [20] is Rattus norvegicus. As to the kind of experiment: Diuretic activity was measured in saline (20mL/kg, po)-loaded rat as sodium output at 0.32 mg/kg dose po. The format is functional, Urine. The method in brief:
as §1

Series [21] relates to Rattus norvegicus. As to the kind of experiment: Diuretic activity was measured in saline (20mL/kg, po)-loaded rat as urine volume collected for 6 hr at 0.32 mg/kg dose po. The format is functional. The method in brief: as §1

The molecule `Oc1ccc(-c2c(-c3ccccc3)nn3ccccc23)nn1` displayed a Na in the series on Rattus norvegicus [1] of 4640 u equiv kg-1. Besides, the K in the series on Rattus norvegicus [2] was 826 u equiv kg-1. Also, the Urine volume with Rattus norvegicus [3] amounted to 33.3 mL/kg.
`O=C(O)CCn1nc(-c2c(-c3ccccc3)nn3ccccc23)ccc1=O`: the figures for the Na in the series with Rattus norvegicus [4], with Rattus norvegicus [1] and in the series with Rattus norvegicus [5] were 3350 u equiv kg-1, 5260 u equiv kg-1 and 4860 u equiv kg-1, respectively. In addition, the values for the K in the series on Rattus norvegicus [6], in the series on Rattus norvegicus [2] and in the series with Rattus norvegicus [7] were 790 u equiv kg-1, 901 u equiv kg-1 and 904 u equiv kg-1, respectively. The Urine volume in the series with Rattus norvegicus [3] was determined as 31.4 mL/kg; with Rattus norvegicus [8], 28.1 mL/kg; in the series with Rattus norvegicus [9] it was 19.1 mL/kg.
Take `c1ccc(-c2nn3ccccc3c2-c2ccnnc2)cc1`: the results for the Na in the series with Rattus norvegicus [4], in the series with Rattus norvegicus [1] and in the series on Rattus norvegicus [5] were 2800 u equiv kg-1, 5110 u equiv kg-1 and 3770 u equiv kg-1, respectively. Also, the K in the series with Rattus norvegicus [6] is 569 u equiv kg-1; in the series with Rattus norvegicus [2], 907 u equiv kg-1; in the series with Rattus norvegicus [7] it was 667 u equiv kg-1. Moreover, the Urine volume in the series with Rattus norvegicus [3] was 38 mL/kg; in the series with Rattus norvegicus [8], 29.5 mL/kg; in the series with Rattus norvegicus [9], 23.8 mL/kg.
In series [10], `O=C(O)CCCn1nc(-c2c(-c3ccccc3)nn3ccccc23)ccc1=O` came in with a bioavailability of 78%. In [11], the solubility turned out to be 10000 µg/mL (≈ 26.7 mM). Also, the “Log Ki” value on Adenosine A2 receptor is -5.92. Also, the affinity at Adenosine receptor A1 [12], expressed as Ki, was 6.61 nM. In addition, the Na in the series on Rattus norvegicus [13] turned out to be 2390 u equiv kg-1; with Rattus norvegicus [14], 3860 u equiv kg-1; with Rattus norvegicus [4], 5260 u equiv kg-1; with Rattus norvegicus [1], 5680 u equiv kg-1. Further, the K in the series with Rattus norvegicus [6] is 967 u equiv kg-1; with Rattus norvegicus [2], 1150 u equiv kg-1. Further, the Urine volume is 15.6 mL/kg in the series with Rattus norvegicus [15], 26.4 mL/kg in the series with Rattus norvegicus [16] and 26.4 mL/kg in series [17]. The molecule also registered a UV in the series with Rattus norvegicus [3] of 38.6 mL/kg.
In the case of `O=c1ccc(-c2c(-c3ccccc3)nn3ccccc23)nn1CCCO`, in the series on Rattus norvegicus [1], the Na amounted to 5160 u equiv kg-1. The molecule further yielded a K in the series on Rattus norvegicus [2] of 964 u equiv kg-1. For the same molecule, the Urine volume in the series on Rattus norvegicus [3] came out at 37.9 mL/kg.
On the same counts, the results for `CCCn1nc(-c2c(-c3ccccc3)nn3ccccc23)ccc1=O` are 5510 u equiv kg-1, 972 u equiv kg-1 and 36.8 mL/kg.
`c1ccc(-c2nn3ccccc3c2-c2ccncc2)cc1` registered a Na in the series with Rattus norvegicus [1] of 5110 u equiv kg-1. Besides, the K in the series with Rattus norvegicus [2] turned out to be 975 u equiv kg-1. The same molecule showed a Urine volume in the series on Rattus norvegicus [3] of 34.2 mL/kg.
On the same counts, the results for `O=C(O)CCCCn1nc(-c2c(-c3ccccc3)nn3ccccc23)ccc1=O` are 4510 u equiv kg-1, 977 u equiv kg-1 and 36.3 mL/kg.
The like results for `Cn1nc(-c2c(-c3ccccc3)nn3ccccc23)ccc1=O` were, in that order, 4870 u equiv kg-1, 891 u equiv kg-1 and 30 mL/kg.
`O=C(/C=C/c1c(-c2ccccc2)nn2ccccc12)N1CCCC[C@@H]1CCO` [FK453] yielded a bioavailability in series [10] of 8.8%. The solubility in series [11] was 11.9 µg/mL (≈ 0.0317 mM). In addition, the Ki at Adenosine receptor A1 [18] and at Adenosine receptor A1 [19] was 0.49 nM each time. For the same molecule, the Na in the series with Rattus norvegicus [20] was found to be 2350 u equiv kg-1; with Rattus norvegicus [4], 3290 u equiv kg-1; with Rattus norvegicus [1] it was 5820 u equiv kg-1; with Rattus norvegicus [5], 4110 u equiv kg-1. The results for the K in the series with Rattus norvegicus [6], in the series with Rattus norvegicus [2] and with Rattus norvegicus [7] were 833 u equiv kg-1, 1070 u equiv kg-1 and 831 u equiv kg-1, respectively. For the same molecule, the Urine volume turned out to be 18 mL/kg with Rattus norvegicus [21], 44.4 mL/kg in the series with Rattus norvegicus [3], 31.9 mL/kg in the series on Rattus norvegicus [8] and 24.6 mL/kg in the series with Rattus norvegicus [9].
`O=c1ccc(-c2c(-c3ccccc3)nn3ccccc23)nn1CCO` had a Na in the series on Rattus norvegicus [1] of 5930 u equiv kg-1. The molecule further displayed a K in the series with Rattus norvegicus [2] of 942 u equiv kg-1. The molecule further showed a Urine volume in the series with Rattus norvegicus [3] of 40.4 mL/kg.
